Screening results deposited in PubChem BioAssay by Sanford-Burnham Center for Chemical Genomics.
Apaf-1 inh – blocks human Apaf-1 apoptosome activity; O14727; reconstituted apoptosome caspase-3 activity, DEVD-Rh110 fluorescence; inhibition, % at 20 µM; 0.71% of 330,000 active; active = inhibition of at least 40% at 20 µM;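 note: plate controls were DMSO wells for no effect and DEVD-CHO caspase inhibitor wells for full effect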
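System – cell-free apoptosome with Apaf-1, procaspase-3 and caspase-9 · Buffer or medium – pH 7.5 Hepes buffer with CHAPS, BSA, DTT · Also added – cytochrome c with DEVD-Rh110 · Times – 30 min compound preincubation, 50 min activation, room temperature · Technique – Rh110 fluorescence intensity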
UPR CHOP act – activators of apoptotic arm of unfolded protein response (CHOP); CHO-CHOP luciferase reporter, UPR activation, luminescence; percent of tunicamycin response over DMSO baseline; activation, % at 10 µM; 0.34% of 330,000 active; AID 449763;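 active = at 10 µM dose, activation of 40% or more, normalized to positive control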;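 note: 100% = tunicamycin at 10 µg/mL and 0% = DMSO alone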
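Test system: CHO CHOP reporter cells. Input: 500 CHO-CHOP cells per well. Medium: F12 with 10% FBS. Technique: luciferase luminescence. Measure: percent activation relative to tunicamycin control. Dosing: 10 µM compound, 0.5% DMSO. Timing: 16-18 h cell attachment, then 6 h compound exposure, 37 °C.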
UBC13 inh – human UBC13 polyubiquitination inhibition. P61088. UBC13 polyubiquitin chain formation, TR-FRET. inhibition, % at 20 µM. 0.47% of 330,000 active. AID 485273; in the data active = inhibition above about 45%, passing the limit was not always enough
XBP1 UPR activ – adaptive UPR (XBP1) activation; CHO-XBP1 luciferase reporter, IRE1-XBP1 UPR activation, luminescence; percent of tunicamycin response, DMSO as zero; activation, % at 20 µM; 0.33% of 330,000 active;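 active = versus positive control, 20 µM dose yields 30% or more activation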;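 note: 100% = tunicamycin at 10 µg/mL and 0% = DMSO only wells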
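Material: CHO-XBP1 cells stably carrying IRE1-XBP1-driven luciferase reporter | Medium: F12 with 10% serum | Compound dosing: 20 µM single concentration, DMSO 1% | Incubation: Overnight seeding at 37 °C, 6 h compound treatment at 37 °C | Detection: Steady-Glo luminescence read | Read-out basis: % activation of reporter signal versus tunicamycin and DMSO controls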
Mdm2 MdmX PPI – human Mdm2/MdmX binding inhibition; O15151+Q00987; 3% of 330,000 active; SaOS-2 split-luciferase Mdm2/MdmX complementation, luminescence; AID 485346; inhibition, % at 8 µM;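 active = inhibition of at least 50% at 8 µM in the primary screen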
Target sequence (O15151 whole entry, looked up): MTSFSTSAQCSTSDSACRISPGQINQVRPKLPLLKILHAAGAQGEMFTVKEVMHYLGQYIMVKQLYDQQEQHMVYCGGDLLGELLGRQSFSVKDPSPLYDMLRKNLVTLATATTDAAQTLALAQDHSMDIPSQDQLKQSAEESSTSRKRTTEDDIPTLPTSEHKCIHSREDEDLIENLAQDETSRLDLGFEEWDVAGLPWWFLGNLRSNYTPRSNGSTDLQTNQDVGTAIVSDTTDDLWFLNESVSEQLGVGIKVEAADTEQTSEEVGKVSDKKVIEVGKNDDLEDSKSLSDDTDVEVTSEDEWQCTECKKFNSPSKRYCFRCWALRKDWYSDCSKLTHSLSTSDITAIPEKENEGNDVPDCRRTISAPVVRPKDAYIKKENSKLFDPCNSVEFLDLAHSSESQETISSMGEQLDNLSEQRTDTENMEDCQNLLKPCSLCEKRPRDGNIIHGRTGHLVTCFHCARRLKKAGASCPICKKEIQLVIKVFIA
Target sequence (Q00987 whole entry, looked up): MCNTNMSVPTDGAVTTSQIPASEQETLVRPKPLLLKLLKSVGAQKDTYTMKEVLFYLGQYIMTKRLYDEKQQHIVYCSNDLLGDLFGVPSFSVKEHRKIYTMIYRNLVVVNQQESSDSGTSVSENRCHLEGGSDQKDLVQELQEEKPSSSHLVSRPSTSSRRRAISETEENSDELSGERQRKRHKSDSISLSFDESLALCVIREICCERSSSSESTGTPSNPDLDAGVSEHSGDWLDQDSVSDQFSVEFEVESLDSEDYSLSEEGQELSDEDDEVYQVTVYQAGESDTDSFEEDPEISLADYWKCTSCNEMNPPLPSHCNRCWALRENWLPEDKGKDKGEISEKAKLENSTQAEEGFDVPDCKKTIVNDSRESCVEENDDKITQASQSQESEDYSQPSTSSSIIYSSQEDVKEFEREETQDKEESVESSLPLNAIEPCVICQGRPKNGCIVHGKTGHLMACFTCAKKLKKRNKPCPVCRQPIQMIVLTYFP
Mdm2 MdmX conf – human Mdm2/MdmX binding inhibition, confirmed; shares compounds with Mdm2 MdmX PPI; 55% of 10,000 active; luminescent assay; inhibition, % at 8 µM; in the data active = inhibition above about 40%
Full FLuc ctr – counter-screen for Mdm2/MdmX inhibitors: full-length luciferase | shares compounds with Mdm2 MdmX PPI | SaOS-2 full-length luciferase counterscreen, luminescence | inhibition, % at 8 µM | 77% of 6,200 active | AID 504607;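 active = mean inhibition at 8 µM reaching about 37%, which flags the compound as non-specific, limit read from the data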;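 note: p53-null SaOS-2 cells with luciferase driven by a doxycycline-inducible promoter; compound on cells about two nights before reading with doxycycline added after day one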
Active calls of the source: *; nt = not tested or not shown. Hits are enriched below; roughly 4.1% of the tested compounds scored in any of these assays.

SMILES	Apaf-1 inh	UPR CHOP act	UBC13 inh	XBP1 UPR activ	Mdm2 MdmX PPI	Mdm2 MdmX conf	Full FLuc ctr
COc1cc(OC)c2ccc(=O)oc2c1C(CC(=O)N1CCCC(C)C1)c1ccc2c(c1)OCO2 (configuration not stated)	7	-2	-9	0	15	nt	nt
C=CCc1cccc(/C=N/NC(=O)C(C)Nc2cccc(C)c2)c1O (configuration not stated)	11	-3	2	-2	71*	56*	35
O=C(CCN1C(=O)/C(=C/c2ccccc2)SC1=S)N1CCCCCC1	25	10	-27	0	95*	77*	52*
O=S(=O)(Nc1nc2ccccc2nc1NCc1ccco1)c1ccc(Cl)cc1	2	0	-1	-4	24	nt	nt
Cc1sc2ncnc(Sc3nnnn3-c3ccccc3)c2c1C	3	7	12	-6	88*	48*	7
O=c1cc(O)c2sc(Nc3ccc(Cl)c(F)c3)nc2[nH]1	-4	-2	-6	0	72*	56*	45*
O=C(Nc1ccc2c(c1)OCO2)c1cnn2c(C(F)(F)F)cc(-c3ccco3)nc12	3	3	-12	7	33	nt	nt
CN(CCCNC(=O)c1ccccc1F)CCCNC(=O)c1ccccc1F	-4	-2	4	-6	5	nt	nt
COc1ccc(/C=C/C(=O)N(C)CC(=O)Nc2cccc(F)c2)cc1S(=O)(=O)N1CCCCC1	1	-1	4	-4	52*	55*	69*
COc1cc(/C=N/N=C(N)N)ccc1OCc1ccccc1Cl	34	4	54*	14	100*	39	74*
O=C(Cc1ccc(F)cc1)N/N=C/c1ccncc1	-17	6	3	0	22	nt	nt
Cc1cc(C(=O)CN2C(=O)C(=O)N(Cc3ccccc3)C2=O)c(C)n1Cc1ccccc1	13	-1	-19	-2	31	nt	nt
CCOc1cc(/C=C2/C(=N)N3N=C(CC)SC3=NC2=O)ccc1OC(=O)c1ccco1	8	2	-1	-2	-22	nt	nt
CC(C)[C@H](CO)Nc1nc(NCc2ccc(S(N)(=O)=O)cc2)c2ncn(C(C)C)c2n1	0	1	2	-2	79*	64*	51*
O=C(CSc1nc2ccccc2[nH]1)Nc1nc(-c2cccc(Br)c2)cs1	6	5	15	-2	-13	nt	nt
CC(Oc1ccc(Br)cc1)C(=O)NCCCN1CCCC1=O (configuration not stated)	-5	0	10	-2	7	nt	nt
CCOc1cc([N+](=O)[O-])cc(/C=N/NC(=O)c2c(-c3ccccc3)noc2C)c1O	0	2	-28	-7	57*	21	nt
NC(=O)N1c2ccccc2C=Cc2ccccc21	1	-1	2	-1	15	nt	nt
COC(=O)c1cccc(NC(=O)NC(=O)c2ccc(Cl)cc2)c1	-6	14	-5	11	69*	43*	73*
Cc1ccc(-c2[nH]c3cc(C(N)=O)ccc3c(=O)c2O)cc1	3	1	14	3	34	nt	nt
COc1ccc(-c2sc(Nc3ccccc3)n[n+]2-c2ccc(F)cc2)cc1Br	4	0	-2	-2	18	nt	nt
N=c1c2c(ncn1Cc1ccco1)Oc1cc(O)ccc1C2c1ccccc1 (configuration not stated)	-11	-1	-9	-4	33	nt	nt
CCOC(=O)c1c(NC(=O)CN2C(=O)NC(C)(c3ccccc3)C2=O)sc(C)c1C (configuration not stated)	13	1	5	-2	71*	58*	45*
O=C(NC1CCOCC1)C1CCC(=O)N(CCc2cccc(F)c2)C1 (configuration not stated)	-3	4	8	2	5	nt	nt
CC(C)(C)n1nc(Cc2cccc3ccccc23)c2c(N)ncnc21	21	2	40	1	54*	23	nt
SMILES	Apaf-1 inh	UPR CHOP act	UBC13 inh	XBP1 UPR activ	Mdm2 MdmX PPI	Mdm2 MdmX conf	Full FLuc ctr
Nc1c(C(=O)O)sc2nc(-c3ccccc3)c3c(c12)CCCC3	9	1	-14	2	-6	nt	nt
CC12CCC(C(=O)N(NC(=O)c3ccccc3Cl)C1=O)C2(C)C (configuration not stated)	-4	-1	3	2	13	nt	nt
CCN(CC)C(=O)N1c2ccccc2C=Cc2ccccc21	9	-1	4	1	85*	80*	34
CCOc1ccc(S(=O)(=O)Nc2ccc(C(=O)NCC(c3ccco3)N3CCCCC3)cc2)cc1 (configuration not stated)	12	-2	0	2	16	nt	nt
Clc1ccc(Cn2ncc3c(NCc4ccccc4)ncnc32)c(Cl)c1	6	0	18	3	69*	69*	39*
COc1cc(/C=C/c2ccc3cccc(OC)c3n2)c(O)c([N+](=O)[O-])c1	0	1	-39	5	43	nt	nt
Clc1ccc(-n2ncc3c(N4CCCC4)ncnc32)cc1	-9	-8	12	-5	51*	66*	168*
COc1ccc(C(=O)C2CCCN(Cc3ccc4nonc4c3)C2)c(OC)c1 (configuration not stated)	6	-1	12	-2	8	nt	nt
NC(=S)N/N=C/c1ccccc1OCc1cccc(Cl)c1	16	7	-2	11	52*	24	nt
COc1cc(/C=N/Nc2nc3ccccc3s2)cc([N+](=O)[O-])c1O	-4	5	-79	2	-5	nt	nt
CC[C@]12c3[nH]c4cc(-c5ccco5)ccc4c3CCN1C(=O)[C@@H](CC(=O)NC(C)(C)C)C[C@@H]2C(=O)N1CCN(C(=O)C2CC2)CC1	11	3	nt	2	23	nt	nt
CCCCOc1ccc(C(=O)N/N=C/c2ccc(OCCN3CCCCC3)c(OC)c2)cc1	30	3	18	-1	81*	22	nt
CC(C)(C)OC(=O)NCc1ccc(NC(=O)c2nc[nH]c2C(=O)NCCCCNC(=O)c2[nH]cnc2C(=O)Nc2ccc(CNC(=O)OC(C)(C)C)cc2)cc1	9	4	4	-1	96*	7	nt
O=C1c2ccccc2S(=O)(=O)c2cc(C(=O)N3CCC(N4CCCC4)CC3)ccc21	1	3	17	-2	-39	nt	nt
COC(=O)c1sc(N)c(C(=O)OC)c1COC(=O)[C@@H](NS(=O)(=O)c1cccc(Cl)c1)C(C)C	10	-1	-2	-1	54*	28	nt
CCOC(=O)c1cccc2c1-c1ccccc1/C2=N/O	10	0	12	10	76*	57*	31
CCOC1(OCC)N=C(N)C2(C#N)C(c3ccc(NC(C)=O)cc3)C12C#N (configuration not stated)	11	0	-5	-3	-5	nt	nt
COc1ccc(NS(=O)(=O)c2cc(NC(=O)/C=C/c3cccs3)ccc2N2CCOCC2)cc1	4	0	-7	-3	53*	30	nt
Cc1ccc(NS(=O)(=O)c2cc(C(=O)N3CCCC3)ccc2C)cc1C	7	2	8	-4	4	nt	nt
